# Measurements of several laboratories.
# Cell line: MCF-10A
# Read-out: cell growth or viability
SMILES,technique,time,IC50
C[C@H]1O[C@@H](n2cc(F)c(=O)[nH]c2=O)[C@H](O)[C@@H]1O,CCK-8,48 h,8.51 µM
CCCc1ccc(-c2cnc3c(n2)CCCC3)cc1,,48 h,> 50 µM
COc1cccc2c1C(=O)c1c(O)c3c(c(O)c1C2=O)C[C@@](O)(C(=O)CO)C[C@@H]3O[C@H]1C[C@H](N)[C@H](O)[C@H](C)O1,resazurin,72 h,0.037 µM
CCCOc1cccc(-c2cnc3c(n2)CCCC3)c1,,48 h,> 50 µM
c1ccc2cc(-c3nnc(NC4CCCCC4)[nH]3)ccc2c1,,48 h,86.6 µM
CC(C)C(=O)Nc1ccc([N+](=O)[O-])c(C(F)(F)F)c1,CCK-8,48 h,21.4 µM
Cc1cc2ncc(-c3ccccc3)nc2cc1C,,48 h,> 50 µM
CC(C)[C@H](NC(=O)c1cc(Cl)ccc1OCCNC(=O)OC(C)(C)C)C(=O)Nc1ccc([N+](=O)[O-])cc1Cl,MTT,72 h,> 60 µM
COc1cccc2c1C(=O)c1c(O)c3c(c(O)c1C2=O)C[C@@](O)(C(=O)CO)C[C@@H]3O[C@H]1C[C@H](N)[C@H](O)[C@H](C)O1,,48 h,2.17 µM
O=C(/C=C/c1ccccc1)c1ccccc1,resazurin,72 h,3.15 µM
CCN(CC)CCNC(=O)c1c(C)[nH]c(/C=C2\C(=O)Nc3ccc(F)cc32)c1C,,72 h,4.07 µM
O=C(NC(=S)NCCNC(=S)NC(=O)c1ccc2ccccc2c1)c1ccc2ccccc2c1,,48 h,86.1 µM
C[C@](C#N)(COc1cc(C#N)ccc1C(F)(F)F)NC(=O)c1ccc(SC(F)(F)F)cc1,,48 h,~32.8 µM
COc1ccc(-c2cnc3c(n2)CCCC3)cc1C#N,,48 h,> 50 µM
